Only some compounds are listed: those with a hit (about 3.6% of all), similar ones and a draw of the others.
FGF22 binding: shifts melting point of recombinant human FGF22 | recombinant FGF22 thermal shift, SYPRO orange fluorescence; percent of sucrose octasulfate shift, DMSO zero | activity (Tm shift, normalised), % at 9.99 µM | actives 1.5% (n = 340,000);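 active = mean Tm shift, scaled 0 neutral to 100 positive control, at about 1.3% or above, every replicate too, limit read from the data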
Target sequence (Q9HCT0 whole entry, looked up): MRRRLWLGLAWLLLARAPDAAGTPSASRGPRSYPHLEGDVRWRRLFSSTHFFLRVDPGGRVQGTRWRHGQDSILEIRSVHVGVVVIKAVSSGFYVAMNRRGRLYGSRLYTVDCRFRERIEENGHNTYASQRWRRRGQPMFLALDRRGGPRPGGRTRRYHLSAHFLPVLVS
EBNA-1 inh: blocks EBNA-1 binding to DNA; EBNA-1 DNA binding, fluorescence polarization; AID 1950; inhibition, % at 14.8 µM; actives 0.34% (n = 300,000); in the data active = inhibition above about 28%
ZTA DNA inh: counter-screen for EBNA-1 inhibitors: inhibitors of Epstein-Barr virus ZTA; P03206; inhibition, % at 11 µM; ZTA-DNA binding, fluorescence polarization; actives 0.15% (n = 320,000); in the data active = inhibition above about 33%
Target sequence (P03206 whole entry, looked up): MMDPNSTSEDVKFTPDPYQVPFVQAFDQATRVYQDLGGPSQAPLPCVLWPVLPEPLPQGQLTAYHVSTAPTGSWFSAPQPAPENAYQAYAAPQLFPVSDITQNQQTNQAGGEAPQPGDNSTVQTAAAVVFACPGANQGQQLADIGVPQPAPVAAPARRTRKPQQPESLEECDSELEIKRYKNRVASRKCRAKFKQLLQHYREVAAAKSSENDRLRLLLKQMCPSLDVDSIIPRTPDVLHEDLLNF
DNA FID counter: counter-screen for HCV NS3 helicase inhibitors: DNA intercalator displacement; DNA fluorescent intercalator displacement, fluorescence; inhibition, % at 7.9 µM; actives 0.17% (n = 290,000); in the data active = inhibition above about 37%;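 also: 0% = vehicle and 100% = reference compound; higher means more ethidium bromide displaced from hairpin DNA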
NS3 helicase inh: HCV NS3 helicase inhibition | NS3 helicase DNA unwinding, Cy5 molecular beacon fluorescence | inhibition, % at 10.9 µM | actives 0.56% (n = 290,000);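 active = inhibition above the mean of all tested compounds plus 3 SD, set per campaign, cut at about 35% in these data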;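 also: 0% = DMSO wells and 100% = thioflavine S control wells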
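System: Hepatitis C virus NS3 helicase domain fragment enzyme | Reagent: Annealed dual-labelled DNA beacon duplex, ATP-started | Compound dosing: 10.9 µM single point, 0.8% DMSO | Incubation: 1 h reaction at 25 °C, ATP-initiated | Technique: Cy5 fluorescence | Evaluation: Percent inhibition from t60/t0 fluorescence ratio | Benchmarks: Low DMSO, high thioflavine S at 110 µM | Replication: Singlicate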
NR3A LBD binder: modulators (binders) of human NR3A ligand-binding domain; AID 1259313; Tm shift relative to glycine control, % at 25 µM; actives 2.5% (n = 340,000); NR3A LBD differential scanning fluorimetry, Tm shift; 0% = protein alone, 100% = glycine-bound protein;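 active = melting temperature shift of at least 10% of the positive control shift, at one fixed dose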
Numbers without * were called inactive.

`O=C(N/N=C/C=C/c1ccccc1[N+](=O)[O-])c1ccncc1` gave FGF22 binding 0, EBNA-1 inh -8, ZTA DNA inh 3, DNA FID counter -3, NS3 helicase inh 8 and NR3A LBD binder -1.
`O=[N+]([O-])c1cc(-c2csc(NCCc3nc4cc(Cl)c(Cl)cc4n3CCCO)n2)ccc1Cl` gave FGF22 binding 0, EBNA-1 inh -5, ZTA DNA inh -4 and NR3A LBD binder -6.
Screening Clc1nc(NCCN2CCOCC2)nc(NCc2ccccc2)n1 returned FGF22 binding 44*, EBNA-1 inh 5, ZTA DNA inh 4, DNA FID counter 1, NS3 helicase inh 12 and NR3A LBD binder -1.
For COc1ccc(C(=O)NCCc2ccccc2)cc1[N+](=O)[O-] the results were FGF22 binding 1, EBNA-1 inh -1, ZTA DNA inh 7, DNA FID counter 0, NS3 helicase inh 13 and NR3A LBD binder 2.
O=C(C[C@H]1C[C@@H]2c3cc(NC(=O)Nc4ccccc4F)ccc3O[C@@H]2[C@H](CO)O1)NCC(F)(F)F was read as FGF22 binding 0.
For CNc1ccc2nnc(C(F)(F)C(F)(F)C(F)(F)F)n2n1 the results were FGF22 binding 43*, EBNA-1 inh 4, ZTA DNA inh 4, DNA FID counter 6, NS3 helicase inh 8 and NR3A LBD binder 0.
Screening COc1cccc(NC(=O)N(C)C[C@@H]2Oc3cc(C#Cc4ccccc4)ccc3S(=O)(=O)N([C@@H](C)CO)C[C@@H]2C)c1 returned FGF22 binding 1.4*.
`CO[C@@H]1CN(C)C(=O)c2cc(NC(=O)CC(F)(F)F)ccc2OC[C@@H](C)N(C(C)=O)C[C@@H]1C` gave FGF22 binding 0.
Screening N#C[C@@H]1[C@H](c2ccc(C3=CCCC3)cc2)[C@@H](CO)N1C(=O)C1CC1 returned FGF22 binding 0.
Screening Cc1ccc2nc(NC(=O)COC(=O)CSc3nc(C)cc(C)n3)sc2c1 returned EBNA-1 inh -2, ZTA DNA inh 2, DNA FID counter -4, NS3 helicase inh 1 and NR3A LBD binder -3.
O=C(N/N=C/c1ccc(-c2ccc(Br)cc2)o1)c1ccc2c(c1)OCO2 was read as FGF22 binding 42, EBNA-1 inh 14, ZTA DNA inh -29, DNA FID counter -1, NS3 helicase inh 1 and NR3A LBD binder 11*.
Screening Cc1ccc(S(=O)(=O)Nc2cccc3c2O[C@H](CN(C)Cc2ccc(C(F)(F)F)cc2)[C@@H](C)CN([C@@H](C)CO)C3=O)cc1 returned FGF22 binding -1.
Screening CCCC(Oc1ccc(Br)cc1)c1nc2c3cc(OC)c(OC)cc3nc(=S)n2[nH]1 (stereo unspecified) returned FGF22 binding 0, EBNA-1 inh -3, ZTA DNA inh -24, DNA FID counter -2, NS3 helicase inh 11 and NR3A LBD binder 16*.
O=C(CN1C(=O)C(=O)N(Cc2ccccc2)C1=O)Nc1ccc(OC(F)F)cc1 was read as FGF22 binding 1, ZTA DNA inh 8 and NR3A LBD binder 16*.
For CN(C)C=Nc1ncc2c3ccccc3n(CCN(C)C)c2c1C#N the results were EBNA-1 inh 1, ZTA DNA inh 5, DNA FID counter 27, NS3 helicase inh 10 and NR3A LBD binder -1.
`COc1ccc(N/C=C/C(=O)c2ccc(C)cc2)c([N+](=O)[O-])c1` gave EBNA-1 inh 1, ZTA DNA inh 11, DNA FID counter 2, NS3 helicase inh -9 and NR3A LBD binder 20*.
Screening COC(=O)c1ccc(Cc2ccc(C(=O)OC)o2)o1 returned EBNA-1 inh -5, ZTA DNA inh 12, DNA FID counter -3, NS3 helicase inh 2 and NR3A LBD binder 1.
Screening Cc1noc(C)c1NC(=O)N(C)C[C@@H]1Oc2ccc(NC(=O)Nc3cccc4ccccc34)cc2CC(=O)N([C@@H](C)CO)C[C@@H]1C returned FGF22 binding 0.
N#C/C(=C/c1ccc(CNC(=O)C(=O)Nc2cc(Cl)cc(Cl)c2)o1)C(=O)NCc1cccnc1 was read as FGF22 binding 0, EBNA-1 inh -5, ZTA DNA inh 12, DNA FID counter 5, NS3 helicase inh -5 and NR3A LBD binder 12*.
For COC(=O)CN1C(=O)S/C(=C/c2ccc(N3CCCCC3)o2)C1=O the results were EBNA-1 inh 6, ZTA DNA inh 1, DNA FID counter -29, NS3 helicase inh 32 and NR3A LBD binder -1.
`O=C(/C(N=Nc1cccc(C(F)(F)F)c1)=C(/O)c1cccs1)C(F)(F)F` gave FGF22 binding 0, EBNA-1 inh -5, ZTA DNA inh 0, DNA FID counter 1, NS3 helicase inh -2 and NR3A LBD binder 17*.
For COc1ccc(CNC(=O)c2[nH]c(C(F)(F)F)nc2-c2ccccc2)cc1OC the results were FGF22 binding 0.
For COc1cc2c3c(c1OC)C1(C=CC(=NNC(N)=O)C=C1)CC3N(C(C)=O)CC2 (stereo unspecified) the results were FGF22 binding 43*, EBNA-1 inh 6, ZTA DNA inh 9, DNA FID counter -8, NS3 helicase inh 10 and NR3A LBD binder 3.
Screening Cc1cccc(NC(=O)CSc2cc(C)c(C#N)c3nc4ccccc4n23)c1 returned FGF22 binding 0, EBNA-1 inh 1, ZTA DNA inh 10, DNA FID counter -1, NS3 helicase inh 2 and NR3A LBD binder 13*.
Screening C[C@@H]1CN([C@@H](C)CO)C(=O)c2cc(C#Cc3cccnc3)cnc2O[C@H]1CN(C)C(=O)CN(C)C returned FGF22 binding 0.
Screening CC(C)CN(C(=O)c1cc(=O)[nH]c2ccccc12)c1c(N)n(Cc2ccccc2)c(=O)[nH]c1=O returned FGF22 binding 0, EBNA-1 inh 3, ZTA DNA inh 4 and NR3A LBD binder 11*.
For CCS(=O)(=O)Nc1ccc2c(c1)C(=O)N(C)C[C@H](OC)[C@H](C)CN(C(=O)NC(C)C)[C@@H](C)CO2 the results were FGF22 binding 0.
`COc1ccccc1OCCOc1ccc(/C=C2\C(=N)N3N=C(S(C)(=O)=O)SC3=NC2=O)cc1` gave FGF22 binding 2.1*, EBNA-1 inh -19, ZTA DNA inh 8, DNA FID counter -5, NS3 helicase inh 8 and NR3A LBD binder 4.
For CCOC(=O)c1ccc(NC(=S)NCC(O)c2ccccc2)cc1 (stereo unspecified) the results were EBNA-1 inh -8, ZTA DNA inh -21, DNA FID counter -6, NS3 helicase inh -10 and NR3A LBD binder 10*.
`C[C@@H]1CN([C@@H](C)CO)C(=O)c2cc(-c3ccccc3)cnc2O[C@@H]1CN(C)C(=O)Nc1ccccc1F` gave FGF22 binding 0.
`O=C(O)C[C@H]1C[C@H]2c3cc(NC(=O)Nc4ccc(F)cc4)ccc3O[C@H]2[C@H](CO)O1` gave FGF22 binding 0.

High-throughput results: PubChem, several laboratories
